Test system: B16/F1 melanoma cells
Assay: Cytotoxicity in B16/F1 melanoma cells
Type: cell-based, murine
Settings: 0.1 µM, 3 h incubation at 37 °C, MTT 5 days post treatment
Method in brief: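 B16/F1 cells at 150/well, overnight in CO2 incubator, washed with RPMI 1640, then exposed 3 h at 37 °C to 0.1 µM test compound in binding medium; controls kept in culture medium only. Washed, grown 5 days with medium changed every other day; MTT (0.5 mg/mL) 3 h at 37 °C, formazan dissolved in acidic isopropanol, A570 minus A630. Survival = treated/control absorbance × 100%.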

Substance: [Cys^3,4,10, D-Phe^7, Arg^11]α-MSH3–13 [(Arg^11)CCMSH]
- decrease of survival percentage versus untreated control cells: 15%
